L major viab – Leishmania major promastigote growth inhibition; hit rate 9% among 200,000; Leishmania major promastigotes, resazurin fluorescence viability; inhibition, % at 10 µM; in the data active means inhibition above about 50%;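 further: promastigotes grown with compound for 44 hours at 28 °C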
Diaphorase inh – counter-screen for diaphorase-based assays: diaphorase inhibitors and chemical oxidizers. hit rate 0.69% among 190,000. diaphorase resazurin-to-resorufin fluorescence, NADH, 16 min; bacterial (C. kluyveri) enzyme, not human. inhibition, % at 20 µM;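 active means primary screen inhibition at 20 µM above a set limit, cut at about 50% in these data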;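 further: plate controls were DMSO with full reaction for no effect and wells lacking NADH for full effect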
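Test system: bacterial diaphorase enzyme (C. kluyveri); Quantity: 0.14 U/mL diaphorase, enzyme working solution; Times: reaction incubation of 16 min at room temperature; Measured by: fluorescence of resorufin formed from resazurin, Ex 544/Em 590 nm; Benchmarks: positive control minus NADH, DMSO neutral control.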
Cl transport mod – modulates chloride dependent transport by human KCC2; hit rate 2.2% among 190,000; KCC2 cells, thallium flux FluoZin-2 fluorescence; B-score of Tl+ flux slope (higher = more flux/activation; lower = inhibition) at 10 µM; AID 1456; Q9H2X9;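 active means thallium flux slope and its plate-corrected score both differing from the plate sample mean at a set confidence after two filtering rounds, in either direction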;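 further: slope of fluorescence scaled to starting intensity during 10 to 20 s after thallium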
Diaphorase act – counter-screen for diaphorase-based assays: diaphorase activators and chemical reducers; Diaphorase/resazurin coupled assay, resorufin fluorescence, 16 min; hits give high values; 1 = vehicle wells, 0 = NADH-free wells; activation factor at 20 µM; hit rate 0.005% among 190,000; AID 1229;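 active means diaphorase activity raised at least twofold by the compound at 20 µM; inactive means activation factor below 2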
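Material: bacterial diaphorase enzyme (C. kluyveri); amount: enzyme 0.07 U/mL final; reagent: NADH substrate 0.114 mM plus resazurin dye 0.1 mM, final; doses: single compound dose of 20 µM, 1% DMSO final; timing: 16 min enzyme reaction, ambient temperature; measured by: fluorescence of resorufin, 544 nm excitation, 590 nm emission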
ROMK primary – modulators of human ROMK potassium channel; P48048; Tet-inducible ROMK, thallium flux fluorescence; actives lie on both sides; B-score at 10 µM; hit rate 2% among 130,000;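 active means signal ratio slope over the read window, or its plate-corrected B-score, at least 3 SD from the plate mean, either direction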;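 further: B-score of the F/F0 ratio slope over 7 to 12 s after thallium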
Target sequence (P48048 whole entry, looked up): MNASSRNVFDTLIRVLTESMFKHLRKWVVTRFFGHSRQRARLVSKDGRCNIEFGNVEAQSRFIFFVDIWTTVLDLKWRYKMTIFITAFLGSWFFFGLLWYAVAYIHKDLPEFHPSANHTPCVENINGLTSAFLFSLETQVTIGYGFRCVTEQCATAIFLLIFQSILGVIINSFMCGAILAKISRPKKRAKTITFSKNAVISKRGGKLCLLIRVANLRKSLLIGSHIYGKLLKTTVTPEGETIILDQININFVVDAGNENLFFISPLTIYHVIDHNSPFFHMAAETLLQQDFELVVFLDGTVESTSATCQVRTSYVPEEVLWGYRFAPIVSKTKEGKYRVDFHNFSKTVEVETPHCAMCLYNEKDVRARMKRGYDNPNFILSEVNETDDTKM
WT yeast gro inh – growth inhibition of WT yeast, mitochondrial fusion screen | AID 1362 | inhibition, % at 10 µM | hit rate 2.1% among 190,000 | mitochondrial fusion phenotypic screen, WT strain; in the data active means inhibition above about 58%; tested in S. cerevisiae
Numbers without * were called inactive; nt = no result shown. The list is not random: actives were taken first. Their share in the collection is about 12%.

SMILES	L major viab	Diaphorase inh	Cl transport mod	Diaphorase act	ROMK primary	WT yeast gro inh
Cc1ccc(/C=N\NC(=O)C2CC(=O)N(c3ccccc3)C2)o1 (stereo not given)	nt	nt	0.76	nt	nt	nt
Oc1ccc(/C=N/Nc2cc(N3CCCC3)nc(N3CCCC3)n2)cc1	13	24	0.85	0.8	0.66	63*
N#Cc1ccc(N/N=C/c2ccccc2)c([N+](=O)[O-])c1	-8	16	-1	0.8	0.37	-6
Cc1c(O)ccc2c(CN3CCN(C/C=C/c4ccccc4)CC3)cc(=O)oc12	nt	nt	-0.12	nt	nt	nt
C1CCN(c2c3c(nc4nnnn24)CCCC3)CC1	-1	15	0.13	0.9	nt	-14
CN1CC=C2C(C#N)=C(N)C(C#N)(C#N)[C@H](c3ccoc3)[C@H]2C1	8	26	0.39	0.7	-2.8*	20
CC(Oc1ccc2oc3ccccc3c2c1)C(=O)NC12CC3CC(CC(C3)C1)C2 (stereo not given)	11	9	0.28	0.9	-0.17	67*
Oc1ccc(Cn2ccnc2)c2cccnc12	99*	54*	1.2	0.5	0.93	-3
CN1CCN(C(=S)SCC(=O)Nc2nc(-c3ccccc3)c(-c3ccccc3)o2)CC1	-1	0	-0.11	1	nt	31
COC(=O)C1=C(C)N(c2cc(C)cc(C)c2)/C(=C/c2ccco2)C1=O	48	22	-1.1	0.8	-1.2	6
Cc1ccc(NC(=S)N(Cc2ccco2)C(C)c2cccs2)c(Cl)c1 (stereo not given)	36	20	-0.53	0.8	0.66	66*
CCCN(CC(=O)Nc1cccc(S(N)(=O)=O)c1)CC(=O)Nc1ccc(F)c(F)c1F	nt	nt	0.87	nt	nt	nt
COc1ccc(-n2ncc(N(C)n3cccc3)c(Cl)c2=O)cc1	3	8	0.59	0.9	nt	5
CCN(CC)CCOc1cccc(C(C)C)c1	83*	10	0.15	0.9	0.47	8
O=C(Nc1sc2c(c1-c1nc3ccccc3[nH]1)CCCC2)C1CCCC1	88*	13	0.28	0.9	nt	17
Cc1cc(C(=O)NNC(=S)NCC(C)C)cs1	2	-6	1.1	1.1	nt	5
CCN(CC)C(=S)NC(=O)c1ccc(Cl)cc1Cl	0	13	12*	0.9	1.4	15
Cc1ccc(C(=O)N/N=C/c2ccc(-c3cccc(C(F)(F)F)c3)o2)cn1	nt	nt	2.4	nt	1.1	nt
O=[N+]([O-])c1ccc(/C=N/NC(=S)Nc2ccccc2F)o1	25	8	28*	0.9	nt	24
Cc1ccccc1C(=O)N[C@H](C(=O)OCC(=O)c1ccc[nH]1)C(C)C	-2	4	0.24	1	nt	-36
CCn1nnc(-c2ccc(N)cc2)n1	-6	6	0.77	0.9	-0.3	3
C=CSc1sc(Cl)c(N(CC)CC)c1[N+](=O)[O-]	6	8	-0.014	0.9	2.1	9
CN(C)CCCN=Cc1c(O)n(Cc2ccccc2)c(=O)c2ccccc12	92*	-1	nt	1	nt	nt
Cc1ccc(S(=O)(=O)/N=C/c2cc(Br)ccc2O)cc1	3	-6	0.22	1.1	0.76	-26
O=S(Cc1ccc(Br)cc1)Cc1nnc(SCc2ccc(Br)cc2)n1-c1ccccc1 (stereo not given)	5	30	-0.65	0.7	-0.84	82*
SMILES	L major viab	Diaphorase inh	Cl transport mod	Diaphorase act	ROMK primary	WT yeast gro inh
CCOc1ccc(/C=C/C(=O)Nc2cccc(C(C)=O)c2)cc1	-4	8	-0.48	0.9	0.91	8
O=C1C=CC2C(c3ccc4c(c3)OCO4)CC1N2Cc1ccccc1 (stereo not given)	100*	37	-0.83	0.6	nt	9
S=C(NCc1ccco1)N1CCN(Cc2ccc(Cl)cc2Cl)CC1	6	22	-2.6	0.8	nt	42
CC(C)(C)NC(=O)CN(C(=O)CNC(=O)c1cccs1)c1ccc2c(c1)OCCO2	-4	13	nt	0.9	nt	-4
CC(=O)Nc1cccc(C(=O)/C=C/c2ccc(C)cc2)c1	100*	5	0.68	0.9	nt	43
O=C(Nc1ccc(N2CCOCC2)c(Cl)c1)c1c(F)c(F)c(F)c(F)c1F	15	16	nt	0.8	0.76	19
Cc1cc(C(=O)COC(=O)c2ccc3c(c2)OCO3)c(C)n1CC1CCCO1 (stereo not given)	1	-3	-1.1	1	-0.46	-8

High-throughput results from PubChem BioAssay.
